Seven compounds from ChEMBL document CHEMBL1128460, “Design, synthesis, and structure-activity relationships of a new series of alpha-adrenergic agonists: spiro[(1,3-diazacyclopent-1-ene)-5,2'-(1',2',3',4'- tetrahydronaphthalene)]” (J Med Chem, 1995) can be followed below.

Molecules are shown by their SMILES.

Assay [1] concerns the target T1, Adrenergic receptor alpha-1 (Rattus norvegicus, UniProt P15823+P23944+P43140).
T1 sequence (P15823 whole entry): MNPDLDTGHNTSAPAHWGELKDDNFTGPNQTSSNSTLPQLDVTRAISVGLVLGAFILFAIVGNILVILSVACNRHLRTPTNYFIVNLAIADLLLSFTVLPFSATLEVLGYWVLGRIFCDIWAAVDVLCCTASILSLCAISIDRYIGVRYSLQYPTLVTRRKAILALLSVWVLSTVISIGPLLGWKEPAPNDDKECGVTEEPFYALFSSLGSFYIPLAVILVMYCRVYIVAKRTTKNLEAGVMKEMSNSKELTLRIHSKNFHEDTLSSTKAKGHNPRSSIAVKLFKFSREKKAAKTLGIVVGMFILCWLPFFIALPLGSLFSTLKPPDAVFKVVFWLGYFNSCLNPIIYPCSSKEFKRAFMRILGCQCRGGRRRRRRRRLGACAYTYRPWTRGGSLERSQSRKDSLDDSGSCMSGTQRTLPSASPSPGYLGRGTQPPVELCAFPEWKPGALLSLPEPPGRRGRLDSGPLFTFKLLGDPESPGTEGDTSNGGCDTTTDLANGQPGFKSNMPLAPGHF
T1 sequence (P23944 whole entry): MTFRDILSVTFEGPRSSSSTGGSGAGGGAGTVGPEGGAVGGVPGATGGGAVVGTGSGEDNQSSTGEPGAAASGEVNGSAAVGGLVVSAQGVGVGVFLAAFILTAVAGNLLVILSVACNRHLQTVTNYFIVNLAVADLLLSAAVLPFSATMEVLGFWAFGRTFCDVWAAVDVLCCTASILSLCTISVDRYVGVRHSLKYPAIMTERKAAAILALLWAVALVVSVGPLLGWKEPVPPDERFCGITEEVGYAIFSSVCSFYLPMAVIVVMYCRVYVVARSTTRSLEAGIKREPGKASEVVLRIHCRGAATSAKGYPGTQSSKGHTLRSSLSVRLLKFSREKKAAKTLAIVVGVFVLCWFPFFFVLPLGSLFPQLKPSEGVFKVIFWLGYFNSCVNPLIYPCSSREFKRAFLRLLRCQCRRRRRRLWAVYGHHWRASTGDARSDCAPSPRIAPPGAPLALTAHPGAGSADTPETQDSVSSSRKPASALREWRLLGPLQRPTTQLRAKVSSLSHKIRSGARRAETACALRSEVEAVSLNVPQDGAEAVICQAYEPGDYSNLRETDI
T1 sequence (P43140 whole entry): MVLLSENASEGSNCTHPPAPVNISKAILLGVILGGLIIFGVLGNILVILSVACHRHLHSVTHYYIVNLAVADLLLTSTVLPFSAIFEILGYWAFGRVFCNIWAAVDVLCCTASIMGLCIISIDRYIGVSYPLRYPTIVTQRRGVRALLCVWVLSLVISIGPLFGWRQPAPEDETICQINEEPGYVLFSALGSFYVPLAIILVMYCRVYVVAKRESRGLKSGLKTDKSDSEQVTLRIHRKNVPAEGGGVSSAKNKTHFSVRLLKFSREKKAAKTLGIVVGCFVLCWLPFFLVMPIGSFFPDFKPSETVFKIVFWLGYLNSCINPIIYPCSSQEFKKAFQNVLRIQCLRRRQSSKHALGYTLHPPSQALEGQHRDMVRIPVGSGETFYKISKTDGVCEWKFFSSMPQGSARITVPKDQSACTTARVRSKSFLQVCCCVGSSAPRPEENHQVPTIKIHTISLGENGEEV
Put plainly: Displacement of [3H]prazosin from rat cortex Alpha-1 adrenergic receptor. The gist of the method: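 Rat cortex membranes labelled with [3H]prazosin (0.3 nM), nonspecific binding with prazosin (10 µM). Nine drug concentrations spanning 3 log units, IC50 by log-probit analysis. Ki by Cheng–Prusoff using Kd from Scatchard saturation. At least three independent experiments in duplicate.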

Assay [2] deals with T2, Alpha-2B adrenergic receptor (Rattus norvegicus, UniProt P19328).
T2 sequence (P19328 whole entry): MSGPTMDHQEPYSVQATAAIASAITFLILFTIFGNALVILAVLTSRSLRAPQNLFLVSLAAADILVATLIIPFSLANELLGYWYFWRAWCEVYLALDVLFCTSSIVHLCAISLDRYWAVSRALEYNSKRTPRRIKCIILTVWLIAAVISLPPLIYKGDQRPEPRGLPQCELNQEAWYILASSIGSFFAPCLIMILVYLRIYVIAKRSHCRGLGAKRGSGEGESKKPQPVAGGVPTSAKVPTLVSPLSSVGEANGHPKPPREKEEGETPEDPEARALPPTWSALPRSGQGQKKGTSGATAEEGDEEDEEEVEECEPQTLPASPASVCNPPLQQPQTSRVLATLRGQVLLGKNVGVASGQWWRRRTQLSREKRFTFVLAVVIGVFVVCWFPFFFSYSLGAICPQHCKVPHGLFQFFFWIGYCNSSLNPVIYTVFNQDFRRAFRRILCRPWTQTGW
Put plainly: Binding affinity towards Alpha-2B adrenergic receptor in neonatal rat lung using [3H]-RX-821002 as radioligand. A digest of the protocol:
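Neonatal rat lung membranes with [3H]RX821002 (0.5 nM), nonspecific binding with phentolamine (10 µM). Nine concentrations over 3 log units, IC50 by log-probit, Ki by Cheng–Prusoff with Scatchard-derived Kd. ≥3 independent experiments in duplicate.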

Assay [3] deals with T3, Alpha-2A adrenergic receptor (Homo sapiens, UniProt P08913).
T3 sequence (P08913 whole entry): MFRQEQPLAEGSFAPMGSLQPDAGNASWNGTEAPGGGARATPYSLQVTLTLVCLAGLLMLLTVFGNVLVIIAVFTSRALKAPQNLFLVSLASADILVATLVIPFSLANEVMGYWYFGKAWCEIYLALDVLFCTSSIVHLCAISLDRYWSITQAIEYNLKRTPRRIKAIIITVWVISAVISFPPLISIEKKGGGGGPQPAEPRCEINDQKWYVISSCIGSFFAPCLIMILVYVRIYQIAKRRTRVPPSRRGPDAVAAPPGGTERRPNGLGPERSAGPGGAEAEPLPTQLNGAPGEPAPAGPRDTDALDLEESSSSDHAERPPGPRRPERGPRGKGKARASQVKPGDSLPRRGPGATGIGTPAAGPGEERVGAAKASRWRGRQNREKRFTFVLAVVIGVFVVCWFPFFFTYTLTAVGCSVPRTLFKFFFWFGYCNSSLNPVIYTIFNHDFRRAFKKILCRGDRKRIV
In words: Binding affinity towards Alpha-2A adrenergic receptor in human platelets using [3H]RX-821002 as radioligand. A digest of the protocol: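 Human platelet membranes with [3H]RX821002 (1.5 nM), nonspecific binding with phentolamine (10 µM). Displacement at nine concentrations spanning 3 orders of magnitude, IC50 by log-probit analysis, converted to Ki using Scatchard Kd. ≥3 independent duplicate experiments.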

The species entered for assay [4] is Canis familiaris. In words: Effective concentration for the agonist in the isolated blood vessel using in vitro femoral artery. The class given is functional. The settings on record: Canis lupus familiaris. A digest of the protocol: (§1)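 Vessel segments from mongrel dogs (15–25 kg) anesthetized with pentobarbital (30 mg/kg iv), mounted for isometric tension in physiological saline. Equilibrated 90 min with bath changes every 30 min, rauwolscine (10^-7 M) present throughout. Primed with KCl (100 mM), then phenylephrine (1 µM). Agonist concentration–response curves run at half-log steps, giving EC50 (µM) and Emax as % of phenylephrine maximum; mean ±SD.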

The species entered for assay [5] is Canis familiaris. Put plainly: Effective concentration for the agonist in the isolated blood vessel using in vitro saphenous vein. Particulars: Canis lupus familiaris. Format: functional. The gist of the method:
as §1

The species named for assay [6] is Canis familiaris. In words: Maximal contractile response obtained with the agonist (expressed as a percentage of the maximal contraction to phenylephrine in the dog femoral artery). Format: functional, Canis lupus familiaris. A digest of the protocol:
as §1

The species named for assay [7] is Canis familiaris. Put plainly: Maximal contractile response obtained with the agonist (expressed as a percentage of the maximal contraction to phenylephrine in the dog saphenous vein). The class given is functional, Canis lupus familiaris. The gist of the method: as §1
In assay [8] the target is T4, Adrenergic receptor alpha (Rattus norvegicus) (UniProt P15823+P23944+P43140+P22086+P19328+P22909). Put plainly: Alpha adrenergic activity was evaluated as concentration (iv) which increases the arterial pressure by 20 mmHg in the pithed rat. The class given is functional, organism-based. The settings on record: Artery.
Assay [9] in a line: ratio of C20 obtained in the absence or presence of [C20 ( 0.1 mg of prazosin ) / C20 (control)]. The class given is functional. The gist of the method:
(§2)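 Pithed rats pretreated with tertatolol (100 mg/kg), then 10 min later with prazosin (100 µg/kg). Cumulative iv agonist doses given another 10 min later at 20 s intervals. Arterial pressure recorded, C20 (dose giving +20 mmHg) determined. Ratio calculated as C20(prazosin)/C20(control); 3–6 determinations.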

Assay [10] in a line: ratio of C20 obtained in the absence or presence of [C20 (1 mg of yohimbine.) / C20 (control)]. The class given is functional. A digest of the protocol:
(§3)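 Pithed rat arterial pressure assay with tertatolol (100 mg/kg) pretreatment, then yohimbine (1 mg/kg) 10 min later. Cumulative iv agonist doses given at 20 s intervals after a further 10 min, C20 (+20 mmHg dose) obtained. Ratio expressed as C20(yohimbine)/C20(control); 3–6 determinations.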

Assay [11] addresses T4, Adrenergic receptor alpha (Rattus norvegicus). Put plainly: Alpha adrenergic activity was evaluated as maximal pressure response caused by agonist, expressed in mmHg (the maximum obtained with phenylephrine is 150 mmHg). Format: functional.
Assay [12] can be described thus: Ratio of C20 (pithed rat) to that of EC50(saphenous vein). Format: functional.
Assay [13] in a line: Ratio of C20 (pithed rat) to that of EC50 (saphenous vein). The class given is functional.
Assay [14] is described as follows: Ratio of C20 obtained in the absence or presence of [C20 ( 0.1 mg of prazosin ) / C20 (control)]. The class given is functional. A digest of the protocol:
as §2

Assay [15] in a line: Ratio of C20 obtained in the absence or presence of [C20 (1 mg of yohimbine.) / C20 (control)]. Format: functional. The gist of the method: as §3

As for `C1=NCC2(CCc3ccccc3C2)N1` (centres undefined), the results for the Ki in [1], in assay [2] and in [3] were 14400 nM, 275 nM and 34 nM, respectively. Also, the figures for the EC50 in the assay filed under Canis familiaris [4] and in the assay listed under Canis familiaris [5] were 7500 nM and 1300 nM, respectively. For the same compound, the Emax in the assay filed under Canis familiaris [6] is recorded as 19; in the assay listed under Canis familiaris [7] it was 99. Also, in assay [8], the C20 was determined as 4 µg/kg. Further, the Ratio was 2 in assay [9] and 5.3 in assay [10]. The same compound registered a Max in [11] of 120 mmHg.
`CN1C=NCC12CCc1ccccc1C2` (centres undefined): the Emax in the assay filed under Canis familiaris [6] and in the assay filed under Canis familiaris [7] was 0 throughout. The C20 in [8] stood at 675 µg/kg. Further, the Ratio in assay [9] stood at 1.55; in assay [10], 1.9. In assay [11], this compound came in with a Max of 73 mmHg.
For `CC1=NCC2(CCc3ccccc3C2)N1C` (centres undefined), the Emax in the assay listed under Canis familiaris [6] and in the assay listed under Canis familiaris [7] was 0 each time. This compound yielded a C20 in assay [8] of 1060 µg/kg. The values for the Ratio in [9] and in assay [10] were 1 and 1.1, respectively. The same compound registered a Max in assay [11] of 73 mmHg.
With `C1=NCC2(CCc3cc4c(cc3C2)CCC4)N1` (centres undefined), the concentration for a half-maximal effect (EC50) in the assay listed under Canis familiaris [5] amounted to 70 nM. For the same compound, the values for the Emax in the assay filed under Canis familiaris [6] and in the assay filed under Canis familiaris [7] were 0 and 17, respectively. Moreover, the C20 in assay [8] was 74 µg/kg. The Ratio stood at 1.1 in assay [9], 5 in assay [10] and 1057 in assay [12]. The Max in [11] is 68 mmHg.
Take `Cc1ccc2c(c1)CC1(CC2)CN=CN1` (centres undefined): the Ki turned out to be 1000 nM in [1], 50 nM in [2] and 7 nM in [3]. The EC50 is 74000 nM in the assay listed under Canis familiaris [4] and 260 nM in the assay listed under Canis familiaris [5]. Moreover, the Emax was found to be 5 in the assay filed under Canis familiaris [6] and 64 in the assay listed under Canis familiaris [7]. Moreover, the C20 in [8] was 8 µg/kg. The Ratio in assay [13] is 31. Moreover, the Max in [11] turned out to be 111 mmHg.
As to `COc1ccc2c(c1)CCC1(CN=CN1)C2` (centres undefined), the Ki in assay [1] came to 29400 nM. This compound came in with an EC50 in the assay filed under Canis familiaris [5] of 8800 nM. Besides, the results for the Emax in the assay listed under Canis familiaris [6] and in the assay filed under Canis familiaris [7] were 3 and 60, respectively. In assay [8], the C20 amounted to 42 µg/kg. Besides, the values for the Ratio in assay [13], in [14] and in assay [15] were 4.77, 2.6 and 1.5, respectively. The same compound came in with a Max in assay [11] of 105 mmHg.
Regarding `COc1ccc2c(c1)CC1(CC2)CN=CN1` (centres undefined), in assay [1], the Ki turned out to be 16000 nM. Also, in the assay filed under Canis familiaris [5], the EC50 is 7100 nM. Also, the Emax in the assay filed under Canis familiaris [6] is listed as 0; in the assay listed under Canis familiaris [7] it was 49. In assay [8], the C20 was 1.5 µg/kg. In addition, the Ratio turned out to be 0.21 in [13], 3.9 in [14] and 6.9 in assay [15]. Also, in assay [11], the Max came to 106 mmHg.
